Laboratory results as given in the EternaBench riboswitch data.

How the values were obtained:
[1] = tested on: MS2 coat protein; assay: apparent Kd, MS2 coat protein; higher = weaker binding; RNA-MaP array; tryptophan 2.4 mM where present
In short: (§1)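 Stalled E. coli RNA polymerase transcribed each design on Illumina sequencing-chip clusters. The clusters were titrated with SNAP-549-labelled MS2 coat protein, starting at 0.7 or 1.5 nM and doubling up to 3 µM, first without ligand and then with constant ligand, in 100 mM Tris-HCl pH 7.5, 80 mM KCl, 4 mM MgCl2, BSA, DTT, yeast tRNA and Tween-20. Green signal was normalised to red-channel RNA signal and to the control-cluster median Fmax. The apparent Kd is the median of filtered binding-curve fits made for each cluster.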

[2] = tested on: MS2 coat protein; assay: apparent Kd, MS2 coat protein; higher = weaker binding; RNA-MaP array; theophylline 2 mM where present
In short: as §1

[3] = designed as: OFF switch for tryptophan, no ligand
[4] = ligand present: tryptophan, designed as: OFF switch for tryptophan
[5] = designed as: ON switch for tryptophan, no ligand
[6] = ligand present: tryptophan, designed as: ON switch for tryptophan
[7] = designed as: OFF switch for theophylline, no ligand
[8] = ligand present: theophylline, designed as: OFF switch for theophylline
[9] = designed as: ON switch for theophylline, no ligand
[10] = ligand present: theophylline, designed as: ON switch for theophylline

AAUUAUCAGUCGGCCGCCACUGACACAUGAGGAUCACCCAUGUAACUUGGGUUAAAUUUAAUAAACAGGACCGGGACAAAGGCUA
apparent Kd [1, 3]: 186 nM
apparent Kd [1, 4]: 184 nM

AACAUGAGGAUCACCCAUGUGUCCUCGAAACGAGGACCGGUACGGCCGCCACUCGAAAUAAGCUGUUGACGAAAAGUCAGCAGCA
apparent Kd [1, 3]: 281 nM
apparent Kd [1, 4]: 501 nM

AUAAUAAUCAUGGGUGAAGGUCCUCGCAAACGAGGACCGGUACGGCCGCCACUCGAACAUGAGGAUCACCCAUGUGUGAGGACCU
apparent Kd [1, 5]: 58.8 nM
apparent Kd [1, 6]: 36.9 nM

GCGUGGUCUGCGGCCGCCACUCAAGGAGCUACAUAGCUCCUAGACAUGAGGAUCACCCAUGUCGCGAGGACCGGGUAGAUUCUCC
apparent Kd [1, 5]: 96 nM
apparent Kd [1, 6]: 30.8 nM

ACAUUAGCCACGGCCGCCACUGCCUUAUGAUUAUAAGGAUUAAUGAACAUGAGGAUCACCCAUGUCAGGACCGGGUGCCUACCAU
apparent Kd [1, 5]: 22 nM
apparent Kd [1, 6]: 20.7 nM

GAGCUCGUGGACUGGCGUGCUCCGCUCCGUCGAGGACCGGUACGGCCGCCACUCGACAUGAGGAUCACCCAUGUGUGAGCUCGCG
apparent Kd [1, 3]: 62.5 nM
apparent Kd [1, 4]: 30.6 nM

AGUUAUUCGAACAUGGUUGACGAGUGGCAACGAGGACCGGUACGGCCGCCACUCGAAUAAACAUGAGGAUCACCCAUGUACAAAU
apparent Kd [1, 5]: 342 nM
apparent Kd [1, 6]: 287 nM

AAUUAAACAUCGGCCGCCACUUACUCAUGAGGUAACAACAUGAGGAUCACCCAUGUUUGAGGAUCAAGGACCGGGAUGUAAUUUU
apparent Kd [1, 5]: 29.8 nM
apparent Kd [1, 6]: 22.2 nM

UUUUACGGCGAUCUGGGUUUACCAGAUCGGCGAGGACCGGUACGGCCGCCACUCGUGUUUCUUUGACAUGAGGAUCACCCAUGUA
apparent Kd [1, 5]: 26.9 nM
apparent Kd [1, 6]: 16.2 nM

CCUCAAUAGACGGCCGCCACUGAGACAUGAGGAUACAUGAGGAUCACCCAUGUGGGUGUGUCACGCAGGACCGGGUCAAGACCCG
apparent Kd [1, 5]: 523 nM
apparent Kd [1, 6]: 514 nM

AACGCGGUGAUGGUAGCCGGACGCUAGGUACGAGGACCGGUACGGCCGCCACUCGGAGUCCUACGACAUGAGGAUCACCCAUGUA
apparent Kd [1, 5]: 127 nM
apparent Kd [1, 6]: 67.5 nM

CUACAUUUGUAGAAACCGGUCAACAAUAAUCGAGGACCGGUACGGCCGCCACUCGUAUAAUUUAAUACAUGAGGAUCACCCAUGU
apparent Kd [1, 5]: 14.9 nM
apparent Kd [1, 6]: 15.4 nM

CACGCACGAUCGGCCGCCACUCAUGUAGCUUACAUGAGGAUCACCCAUGUAUUUUCUUUCUUAUAGAGGACCGGGAUCGUGCGUG
apparent Kd [1, 5]: 17.6 nM
apparent Kd [1, 6]: 15.3 nM

AUAACCCUUGACUAAAACACUAAAUCAGUUCGAGGACCGGUACGGCCGCCACUCGUGUCAAGACAUGAGGAUCACCCAUGUACCU
apparent Kd [1, 5]: 35.8 nM
apparent Kd [1, 6]: 23.3 nM

AGUUUGGACUCGGCCGCCACUCGUGAUGCUUUGGCACAUGAGGAUCACCCAUGUGGUCGGCCUUAGAGGACCGGGAGUACCAGCC
apparent Kd [1, 5]: 405 nM
apparent Kd [1, 6]: 43 nM

UCGUUUUAGUCGGCCGCCACUGUAUGCAUGUUUAACAUGAGGAUCACCCAUGUCCCGUUCUAUUUCAGGACCGGGACGUAAUCGA
apparent Kd [1, 5]: 525 nM
apparent Kd [1, 6]: 344 nM

CUAUAUAUAUCGGCCGCCACUUACUCAUGAGGUAACAACAUGAGGAUCACCCAUGUUUGAGGAUCAAGGACCGGGAUAUAUAUAG
apparent Kd [1, 5]: 27.4 nM
apparent Kd [1, 6]: 16.6 nM

AGUUACUCGAACAUGGUUGACGAGUGGCAACGAGGACCGGUACGGCCGCCACUCGAAUAAACAUGAGGAUCACCCAUGUACAAAU
apparent Kd [1, 5]: 135 nM
apparent Kd [1, 6]: 104 nM

UUAUAAGUACCGGUCCUCAGAUCCUCAUGACGAGGACCGGUACGGCCGCCACUCGAAACAUGAGGAUCACCCAUGUAAUAAUAUU
apparent Kd [1, 3]: 22.1 nM
apparent Kd [1, 4]: 20 nM

AACAUGAGGAUCACCCAUGUCCCAUGUGAACGAGGACCGGUACGGCCGCCACUCGACUGAGGCGGCACAUGAGGAUCACCCACAU
apparent Kd [1, 5]: 170 nM
apparent Kd [1, 6]: 314 nM

AAUAUAUAGACGGCCGCCACUGGAACCAAUACAUGAGGAUCACCCAUGUGAAAAGGAUAGGUUCACAGGACCGGGUCUUCAUGUA
apparent Kd [1, 5]: 25.7 nM
apparent Kd [1, 6]: 9.99 nM

UAUUAUCAGUCGGCCGCCACUGACACAUGAGGAUCACCCAUGUAAUUUGGGUUAUAUAGAAAAUACAGGACCGGGACUAAGGCUA
apparent Kd [1, 3]: 260 nM
apparent Kd [1, 4]: 276 nM

GUUGUAUACUCGGCCGCCACUGAGAGAGUCAUGUAAACAUGAGGAUCACCCAUGUAAUAUAUAUACAGGACCGGGAGUAUGGUAA
apparent Kd [1, 3]: 15 nM
apparent Kd [1, 4]: 12.9 nM

AUUGUCGUGUCGGCCGCCACUGUCAUGGUUUUCGUGGAAAACAUGAGGAUCACCCAUGUAAUUGACAGGACCGGGACAUGGCGGC
apparent Kd [1, 3]: 9.29 nM
apparent Kd [1, 4]: 10.4 nM

UAUAUAUAUAGUGAUACCAGCAGAGAAAACGUUUAUCCUAACAUGAGGAUCACCCAUGUAUGCCCUUGGCAGCGUUAUAUAUAUA
apparent Kd [2, 7]: 24 nM
apparent Kd [2, 8]: 32.4 nM

ACGUUGAAGUCGGCCGCCACUGAUUUCAUGUUCAACAUGAGGAUCACCCAUGUACCUUAUGUUAACAGGACCGGGACGUAUACGA
apparent Kd [1, 5]: 479 nM
apparent Kd [1, 6]: 117 nM

AUUCAUGGAAACAUGACAUACAUAACCGGUCGAGGACCGGUACGGCCGCCACUCGGUUGGUGGCACAUGAGGAUCACCCAUGUUA
apparent Kd [1, 5]: 23.9 nM
apparent Kd [1, 6]: 26.4 nM

UCGUGUAUAUCGGAUACCAGUGAAAACGAUACAUGAGGAUCACCCAUGUGAGUUGAUGUACACCCUUGGCAGCUGUAUAUAUCUA
apparent Kd [2, 9]: 19.3 nM

GCUAGGUCAUCGGCCGCCACUAUUAGUGGUUCGAACAUGAGGAUCACCCAUGUGCCACAUGCGCAUAGGACCGGGAUGACCUAGC
apparent Kd [1, 5]: 12.7 nM
apparent Kd [1, 6]: 9.42 nM

AAUAAUCUAGGUGAUACCAGCUCAACAUGAGGAUCACCCAUGUACUCAUGUAGAGUUGAGAGCCCUUGGCAGCACCUAGAUAAUA
apparent Kd [2, 9]: 553 nM
apparent Kd [2, 10]: 74.9 nM

GGUUACUCUACGGCCGCCACUGAUAAAUAAUAAACCUGUACAUAAACAUGAGGAUCACCCAUGUACAGGACCGGGUAGUGUAACC
apparent Kd [1, 5]: 32.8 nM
apparent Kd [1, 6]: 24.1 nM

GUACAUGAGGAUCACCCAUGUGGUAGGGAUACCAGCCAGAAGAAAGGCCCUUGGCAGCUUGUAUUUAGUGUGGGUUUGUUUGUUC
apparent Kd [2, 7]: 23.4 nM
apparent Kd [2, 8]: 54.9 nM

ACAUGAGGAUGGGAUACCAGAUACAUGAGGAUCACCCAUACAUGAGGAUCACCCAUGUCCGUCCCUUGGCAGCCCAACAUGAGGA
apparent Kd [2, 7]: 169 nM
apparent Kd [2, 8]: 506 nM

AGCGAUAUGCAUGAUACCAGCUACAUGAGGAUCACCCAUGUACGUCAGUAAUGACUGUGUAGCCCUUGGCAGCAUAGAGCAUGUA
apparent Kd [2, 7]: 25.5 nM
apparent Kd [2, 8]: 33 nM

UUUUUCGCGUUUGAUACCAGCAGAGUUGUUCUGGUCUGGUACAUGAGGAUCACCCAUGUCUGCCCUUGGCAGCAAACGGGAGAAG
apparent Kd [2, 7]: 11.5 nM
apparent Kd [2, 8]: 14.7 nM

GAGGAUCAAGUAGAUACCAGCACAUGAGGAUCACCCAUGUAAUGGUGUCCCUCAAGAACGUGCCCUUGGCAGCUACUAUCAAAAU
apparent Kd [2, 7]: 16.3 nM
apparent Kd [2, 8]: 16.3 nM

CUCAUCCACGCGGCCGCCACUAUUUUUAGGUGUGGGUGUGACGUAUUACAUGAGGAUCACCCAUGUAGGACCGGGCGUGGAUGAG
apparent Kd [1, 3]: 385 nM
apparent Kd [1, 4]: 485 nM

CGAUCUUUCGAAAGAAGGAUCGAGUCUGAUACCAGAGACGAAAGUCUCCCUUGGCAGCAGUGCCAACAUGAGGAUCACCCAUGUA
apparent Kd [2, 9]: 18.7 nM
apparent Kd [2, 10]: 21.1 nM

ACUCUGUCGGGUGAUACCAGCCUCGGCACAUCUCGCGCCGAACAUGAGGAUCACCCAUGUGGCCCUUGGCAGCACAUGACAAAUC
apparent Kd [2, 9]: 328 nM
apparent Kd [2, 10]: 83.1 nM

AGCAUGUUAGCAGAUACCAGACGUUUUAUGAUCCAUGUAACAUGAGGAUCACCCAUGUAAGUCCCUUGGCAGCUGAAAUAAUGCA
apparent Kd [2, 9]: 155 nM
apparent Kd [2, 10]: 301 nM

AAUUUGUCGGGUGAUACCAGCCUCGGCGCAUCUCGCGCUGAACAUGAGGAUCACCCAUGUGGCCCUUGGCAGCACAUGACAAAUC
apparent Kd [2, 9]: 554 nM
apparent Kd [2, 10]: 37.3 nM

UUUGAUAUGACAGAUACCAGCGUGUUGUUGAACAUGAGGAUCACCCAUGUAGUGAUCAAGCGCCCUUGGCAGCUGGUGUGUUAGG
apparent Kd [2, 9]: 125 nM
apparent Kd [2, 10]: 82.7 nM

UAUAUAUAUAUGGAUACCAGCAGAGAAAACGUUUAUCCUAACAUGAGGAUCACCCAUGUAUGCCCUUGGCAGCUGUGUAUAUAUA
apparent Kd [2, 7]: 22.2 nM
apparent Kd [2, 8]: 26.8 nM

ACAUUAGUUGGCGAUACCAGCUAUAGGCCUUCUGGGCGACAUGAGGAUCACCCAUGUGAUGGCCCUUGGCAGCGCUGAUUGAUGU
apparent Kd [2, 9]: 151 nM
apparent Kd [2, 10]: 41.4 nM

ACUAGUUGUGCAGAUACCAGACAUGAGGAUCACCCAUGUUUGGGAUCUUCGGAUCUUCCUGUCCCUUGGCAGCUGUACAUCUAGA
apparent Kd [2, 7]: 85 nM
apparent Kd [2, 8]: 22.5 nM

GCAUGCGAUACCGAUACCAGCUACUCCAUGGCGCUCCACAUGAGGAUCACCCAUGUAAAUAGCCCUUGGCAGCGGUAUUGAGAUG
apparent Kd [2, 7]: 22.7 nM
apparent Kd [2, 8]: 315 nM

UUUUUUAUUAUGGCGUAUCGGAAAACCGAUACCAGUACAGAAAUGUACCCUUGGCAGCGGCGUUUUACAUGAGGAUCACCCAUGU
apparent Kd [2, 7]: 13.9 nM
apparent Kd [2, 8]: 20.1 nM

AGCGAUAUGCAUGAUACCAGCUACAUGAGGAUCACCCAUGUGCGUCAGAAAUGACUGUGUAGCCCUUGGCAGCAUAGAGCAUGUA
apparent Kd [2, 7]: 37.4 nM
apparent Kd [2, 8]: 73.6 nM

CGAAUACGAAUUGAUACCAGCAUGUUAACAUGAGGAUCACCCAUGUUAAGGAUAACAUAAUGCCCUUGGCAGCAACGUAAAUUCG
apparent Kd [2, 9]: 19.4 nM
apparent Kd [2, 10]: 13.4 nM

UUAUAUAUACAUGAGGAUCACCCAUGUGAUACCAGCCUGGAAACAGGCCCUUGGCAGCACAAAUACUCCAGAAAAUAUAAUAAAU
apparent Kd [2, 7]: 26.7 nM
apparent Kd [2, 8]: 199 nM

UUAGAUAUGACAGAUACCAGCGUGUUGUAGAACAUGAGGAUCACCCAUGUAGUGAUCAAGCGCCCUUGGCAGCUGGUAUGUUUGG
apparent Kd [2, 9]: 170 nM
apparent Kd [2, 10]: 221 nM

AGAUUACAUGUUUUAAUACGGAAAACUGAUACCAGUGUAUCUAUUCACCCUUGGCAGCAGCAACAUGAGGAUCACCCAUGUAUUA
apparent Kd [2, 9]: 19.2 nM
apparent Kd [2, 10]: 19.2 nM
